pEC50, pKi: −log10 of the molar value. Values joined by “and” are separate entries in the source; they are usually repeats but may differ in a detail not shown here. Equal entries are not always repeated. “Also recorded” adds a separate entry of the source. Where two headings read alike, the source gives them in different places.
Columns and labels:
[1] = biological target: T1, gpH2R (Cavia porcellus, UniProt P47747); set-up: species or system guinea pig
Target sequence in this assay (P47747 whole entry): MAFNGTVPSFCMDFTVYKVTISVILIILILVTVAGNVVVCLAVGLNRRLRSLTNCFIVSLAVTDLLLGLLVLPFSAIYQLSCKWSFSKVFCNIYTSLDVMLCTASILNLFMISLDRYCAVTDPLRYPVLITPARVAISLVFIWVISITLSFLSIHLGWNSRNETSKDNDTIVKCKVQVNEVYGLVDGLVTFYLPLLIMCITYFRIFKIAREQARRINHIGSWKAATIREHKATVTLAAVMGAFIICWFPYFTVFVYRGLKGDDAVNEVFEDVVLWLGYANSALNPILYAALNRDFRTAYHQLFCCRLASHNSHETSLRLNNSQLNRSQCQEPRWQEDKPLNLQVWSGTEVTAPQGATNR

[2] = biological target: T2, hH4R (Homo sapiens, UniProt Q9H3N8); test: [35S]GTPγS binding assay, Sf9 cell membranes; assay type: biochemical
[3] = biological target: T1, gpH2R; test: biochemical; assay type: biochemical, guinea pig
Target sequence in this assay (P47747 whole entry): as above
Target sequence in this assay (P63092 1-380 isoform P63092-2 partner): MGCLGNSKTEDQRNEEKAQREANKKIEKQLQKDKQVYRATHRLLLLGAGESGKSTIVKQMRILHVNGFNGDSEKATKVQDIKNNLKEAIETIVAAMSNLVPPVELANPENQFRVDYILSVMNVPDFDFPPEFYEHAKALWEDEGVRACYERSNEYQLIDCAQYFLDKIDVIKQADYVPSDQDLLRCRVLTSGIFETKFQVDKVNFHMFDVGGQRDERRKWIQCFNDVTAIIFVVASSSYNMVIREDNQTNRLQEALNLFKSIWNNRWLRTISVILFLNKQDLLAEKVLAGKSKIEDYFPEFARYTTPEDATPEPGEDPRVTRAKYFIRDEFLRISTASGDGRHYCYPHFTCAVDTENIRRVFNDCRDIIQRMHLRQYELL

[4] = biological target: T3, hH2R (Homo sapiens, UniProt P25021); test: [35S]GTPγS binding assay, Sf9 cell membranes; assay type: biochemical
T3 sequence (P25021 whole entry): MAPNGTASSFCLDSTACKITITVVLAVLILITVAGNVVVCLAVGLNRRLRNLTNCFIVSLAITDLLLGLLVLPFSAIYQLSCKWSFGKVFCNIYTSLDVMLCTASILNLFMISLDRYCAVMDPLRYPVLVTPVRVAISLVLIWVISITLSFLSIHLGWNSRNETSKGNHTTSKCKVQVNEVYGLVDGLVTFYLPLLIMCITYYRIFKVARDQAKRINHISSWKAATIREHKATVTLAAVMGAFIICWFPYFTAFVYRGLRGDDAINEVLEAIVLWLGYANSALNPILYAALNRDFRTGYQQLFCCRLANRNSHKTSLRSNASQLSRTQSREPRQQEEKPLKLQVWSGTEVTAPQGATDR
T3 sequence (P63092 1-380 isoform P63092-2 partner): as the sequence (P63092 1-380 isoform P63092-2 partner) above

[5] = biological target: rH2R (Rattus norvegicus, UniProt P25102); test: [35S]GTPγS binding assay, Sf9 cell membranes; assay type: biochemical
Sequence of rH2R (P25102 whole entry): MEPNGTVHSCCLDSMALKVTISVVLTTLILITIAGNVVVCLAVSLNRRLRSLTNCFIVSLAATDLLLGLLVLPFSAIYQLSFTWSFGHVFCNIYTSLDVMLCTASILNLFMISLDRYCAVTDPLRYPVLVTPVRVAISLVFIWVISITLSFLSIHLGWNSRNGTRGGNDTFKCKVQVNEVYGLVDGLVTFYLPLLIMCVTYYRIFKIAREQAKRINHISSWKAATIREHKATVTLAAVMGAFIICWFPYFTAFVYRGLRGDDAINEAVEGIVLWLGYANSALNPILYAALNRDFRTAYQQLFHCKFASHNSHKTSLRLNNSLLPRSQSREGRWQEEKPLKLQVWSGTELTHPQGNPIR
Sequence of rH2R (P63092 1-380 isoform P63092-2 partner): as the sequence (P63092 1-380 isoform P63092-2 partner) above

[6] = biological target: T2, hH4R; test: Radioligand competition binding with [3H]histamine, Sf9 cell membranes
[7] = biological target: T3, hH2R; assay type: binding; conditions: for difference in pKi (H2R) over pKi (H1,3,4R): hH2R selectivity from radioligand binding
[8] = biological target: hH1R (Homo sapiens, UniProt P35367); test: biochemical; assay type: binding
Sequence of hH1R (P35367 whole entry): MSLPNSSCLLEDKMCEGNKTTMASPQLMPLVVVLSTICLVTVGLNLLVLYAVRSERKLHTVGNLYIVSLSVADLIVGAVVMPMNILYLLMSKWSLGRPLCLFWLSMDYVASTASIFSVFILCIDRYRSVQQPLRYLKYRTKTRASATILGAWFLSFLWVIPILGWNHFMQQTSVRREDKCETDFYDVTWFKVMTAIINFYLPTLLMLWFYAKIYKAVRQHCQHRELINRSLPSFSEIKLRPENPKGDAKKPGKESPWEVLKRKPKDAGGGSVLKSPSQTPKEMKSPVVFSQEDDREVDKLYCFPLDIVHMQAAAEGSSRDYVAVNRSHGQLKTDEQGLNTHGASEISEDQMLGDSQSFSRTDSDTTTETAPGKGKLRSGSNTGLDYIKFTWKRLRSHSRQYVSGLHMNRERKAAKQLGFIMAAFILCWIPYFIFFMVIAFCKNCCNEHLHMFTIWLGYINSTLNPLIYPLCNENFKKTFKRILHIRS

[9] = biological target: gpH1R (Cavia porcellus, UniProt P31389); test: Histamine H1 receptor assay on isolated guinea pig ileum
Sequence of gpH1R (P31389 whole entry): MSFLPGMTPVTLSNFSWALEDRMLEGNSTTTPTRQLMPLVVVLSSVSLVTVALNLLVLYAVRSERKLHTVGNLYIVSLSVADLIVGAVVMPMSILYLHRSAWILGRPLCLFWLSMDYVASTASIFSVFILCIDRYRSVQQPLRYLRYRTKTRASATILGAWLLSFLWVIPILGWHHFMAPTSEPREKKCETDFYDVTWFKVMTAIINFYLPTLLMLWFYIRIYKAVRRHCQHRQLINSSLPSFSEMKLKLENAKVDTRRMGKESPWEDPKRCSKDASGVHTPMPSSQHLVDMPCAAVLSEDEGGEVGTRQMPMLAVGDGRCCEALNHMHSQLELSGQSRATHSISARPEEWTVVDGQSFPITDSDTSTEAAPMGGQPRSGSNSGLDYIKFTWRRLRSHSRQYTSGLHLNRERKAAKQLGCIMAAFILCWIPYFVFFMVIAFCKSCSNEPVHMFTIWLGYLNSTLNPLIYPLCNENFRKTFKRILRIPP

[10] = biological target: T4, hH3R (Homo sapiens, UniProt Q9Y5N1); test: [35S]GTPγS binding assay, Sf9 cell membranes; assay type: biochemical
T4 sequence (Q9Y5N1 whole entry): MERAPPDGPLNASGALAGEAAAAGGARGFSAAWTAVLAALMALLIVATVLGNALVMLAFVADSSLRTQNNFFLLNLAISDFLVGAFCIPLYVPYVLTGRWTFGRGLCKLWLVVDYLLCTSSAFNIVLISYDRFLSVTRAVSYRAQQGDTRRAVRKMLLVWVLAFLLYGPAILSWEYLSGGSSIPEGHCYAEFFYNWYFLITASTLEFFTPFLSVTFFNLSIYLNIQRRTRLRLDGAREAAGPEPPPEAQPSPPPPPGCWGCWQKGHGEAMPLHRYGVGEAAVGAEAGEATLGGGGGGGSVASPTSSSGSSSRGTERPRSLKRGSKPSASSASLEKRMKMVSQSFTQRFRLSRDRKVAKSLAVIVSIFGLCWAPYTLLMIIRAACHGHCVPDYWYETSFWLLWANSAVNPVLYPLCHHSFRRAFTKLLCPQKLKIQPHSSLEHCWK

[11] = biological target: T4, hH3R; test: Radioligand competition binding with [3H]Nα-methylhistamine, Sf9 cell membranes
[12] = Chemical stability in binding buffer, RP-HPLC analysis; assay type: physicochemical; conditions: binding buffer pH 7.4, 100 μM, room temperature, 12 months
In short: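 Test compounds (dimeric bisalkylguanidines) were held at 100 μM in binding buffer (12.5 mM MgCl2, 1 mM EDTA, 75 mM Tris/HCl, pH 7.4) at room temperature for 12 months.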

[13] = maximal response relative to histamine (Emax = 1.00)
[14] = hH2R pKi, [3H]tiotidine (Kd […], c = 10 nM), mean ± SEM
[15] = hH3R pKi, [3H]Nα-methylhistamine (Kd 8.6 nM, c = 3 nM), mean ± SEM

Row | SMILES | pEC50 [5] | pKi ([6]; Ki hH4R, bound stated) | pKi ([6]; hH4R pKi) | pKi ([7]; Ki hH2R, bound stated) | pKi [7, 14] | pEC50 [1] | gpH2R Emax [1] | Kb [2] [µM] | hH4R Emax [2] | pKi ([8]; Ki hH1R, bound stated) | pKi ([8]; hH1R pKi) | Kb [9] [µM] | Kb [10] [µM] | hH3R Emax [10] | pEC50 [3] | gpH2R Emax [3] | pKi [11, 15] | pEC50 [4] | hH2R Emax [4] | rH2R Emax [5] | other results
1 | NCCc1c[nH]cn1 [Compound 1, histamine, reference compound] | 5.97 |  |  |  |  |  |  |  |  |  |  |  |  |  |  |  |  |  |  |  | gpH2R Emax ([1]; guinea pig right atrium, relative to maximal increase in heart rate induced by histamine (Emax = 1.00)): 1.00; hH4R Emax [2, 13]: 1.00; gpH2R Emax [3, 13]: 1.00; hH2R Emax [4, 13]: 1.00; rH2R Emax [5, 13]: 1.00
2 | Cc1nc(N)sc1CCCNC(=N)NCCCCCCCCNC(=N)NCCCc1sc(N)nc1C [Compound 58, 1,1′-(Octane-1,8-diyl)bis{3-[3-(2-amino-4-methylthiazol-5-yl)propyl]guanidine}] | 6.83 | < 6.00 |  | > 7.00 | 7.33 |  | 0.78 ± 0.01 |  | 0 | < 6.00 | < 5.50 |  |  | 0 | 7.28 | 0.97 ± 0.06 |  | 6.61 | 0.33 ± 0.03 | 0.70 ± 0.04 | difference in pKi (H2R) over pKi (H1,3,4R) [7]: at least 1.5 log units; chemical stability [12]: excellent chemical stabilities; also recorded: no decomposition; pKi ([11]; Ki hH3R, bound stated): < 6.00
3 | Cc1nc(N)sc1CCCNC(=N)NCCCCCCCCNC(=N)NCCCc1cnc(N)s1 [Compound 63, 1-[3-(2-Amino-4-methylthiazol-5-yl)propyl]-3-{8-[3-(3-(2-aminothiazol-5-yl)propyl)guanidino]octyl}guanidine] | 6.85 |  | 5.14 |  | 6.91 | 8.56 | 0.88 ± 0.03 | 186 | 0 |  | < 5.50 | 1 | 21.4 | 0 | 7.33 | 1.02 and 1.02 ± 0.04 | 5.40 | 6.60 | 0.47 ± 0.03 | 0.87 ± 0.02 | difference in pKi (H2R) over pKi (H1,3,4R) [7]: at least 1.5 log units; Emax [1]: 88%; potency relative to histamine ([1]; gpH2R, atrium): 250 times

Compounds with a higher pEC50 [5], results first:

Row | pEC50 [5] | pKi ([6]; Ki hH4R, bound stated) | pKi ([6]; hH4R pKi) | pKi ([7]; Ki hH2R, bound stated) | pKi [7, 14] | pEC50 [1] | gpH2R Emax [1] | Kb [2] [µM] | hH4R Emax [2] | pKi ([8]; Ki hH1R, bound stated) | pKi ([8]; hH1R pKi) | Kb [9] [µM] | Kb [10] [µM] | hH3R Emax [10] | pEC50 [3] | gpH2R Emax [3] | pKi [11, 15] | pEC50 [4] | hH2R Emax [4] | rH2R Emax [5] | SMILES | other results
4 | 7.18 | > 7.00 | 7.06 | > 7.00 | 7.05 | 7.98 | 0.91 and 0.91 ± 0.05 | 407 | 0 | < 6.00 | 5.50 | 1.7 | 0.135 | 0 | 7.60 | 0.95 and 0.95 ± 0.05 | 7.52 | 6.78 | 0.50 ± 0.03 | 0.80 ± 0.01 | N=C(NCCCCCCCCNC(=N)NCCCc1c[nH]cn1)NCCCc1c[nH]cn1 [Compound 5, 1,1′-(Octane-1,8-diyl)bis{3-[3-(1H-imidazol-4-yl)propyl]guanidine}] | pKi ([11]; Ki hH3R, bound stated): > 7.00
5 | 7.61 |  | 7.70 |  | 7.41 | 8.11 | 0.63 and 0.63 ± 0.03 | 324 | 0 |  | 6.45 | 0.123 | 0.0468 | 0 | 7.53 | 0.89 ± 0.07 | 7.79 | 7.27 | 0.52 ± 0.03 | 0.80 and 0.80 ± 0.03 | N=C(NCCCCCCCCCCCCNC(=N)NCCCc1c[nH]cn1)NCCCc1c[nH]cn1 [Compound 57, 1,1′-(Dodecane-1,12-diyl)bis{3-[3-(1H-imidazol-4-yl)propyl]guanidine}] | chemical stability [12]: excellent chemical stabilities; also recorded: no decomposition; gpH1R pA2 ([9]; guinea pig ileum, antagonism of histamine-induced contraction): 6.91

From PMC6130797 (ACS Omega, 2018)
